Data set [1] has as its target Melanin-concentrating hormone receptor 1 (Homo sapiens, UniProt Q99705). Kind of data set: Displacement of 125I-MCH from MCH-R1 expressed in IMR-32 cells. It counts as cell-based. A general note: Loss of bound radioactivity is the signal in a displacement assay; it reports binding, not function.
The target of data set [2] is Melanin-concentrating hormone receptor (Homo sapiens, UniProt Q969V1+Q99705). Put plainly: Inhibition of MCH-mediated calcium release in IMR-32 cells. Format: functional, cell-based.
Data set [3] has as its target Voltage-gated inwardly rectifying potassium channel KCNH2 (Homo sapiens, UniProt Q12809). Put plainly: Displacement of 3H-dofetilide from hERG-expressing HEK membrane homogenates.
A short description of data set [4]: Brain Cmax in DIO mice after 10 mg/kg peroral dose. To be noted: mouse, po. Format: ADME, organism-based. Details: dose 10 mg/kg, route oral. In outline:
(§1)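 Single oral dose, 10 mg/kg in 1% Tween 80/water, to DIO mice; plasma and brain sampled over time. Cmax = average of the three mice with highest concentrations ± SEM. Mean concentration data fitted multi-exponentially; AUC0-t by linear trapezoidal rule, extrapolated to infinity with Ct/β added.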

In data set [5] the test system is Mus musculus. Put plainly: Brain AUC in DIO mice after 10 mg/kg peroral dose. Also noted: dose 10 mg/kg, route oral. Format: ADME, organism-based. To be noted: in vivo, po. In outline:
as §1

Data set [6] has as its system Mus musculus. Kind of data set: (§2) Half-life in plasma of DIO mice after 10 mg/kg peroral dose. Format: ADME, organism-based. Details: dose 10 mg/kg, route oral. Particulars: in vivo, po. In outline:
as §1

Data set [7] has as its system Mus musculus. Put plainly: Plasma AUC in DIO mice after 10 mg/kg peroral dose. It counts as ADME, organism-based. Also noted: dose 10 mg/kg, route oral. To be noted: in vivo, po. In outline:
as §1

The subject of data set [8] is Mus musculus. Kind of data set: Plasma Cmax in DIO mice after 10 mg/kg peroral dose. Format: ADME, organism-based. Also noted: dose 10 mg/kg, route oral. To be noted: in vivo, po. In outline:
as §1

Data set [9] is described as follows: as §2. It counts as ADME, organism-based. Details: dose 10 mg/kg, route oral. Particulars: mouse, plasma, po. In outline:
as §1

Consider six molecules from ChEMBL document CHEMBL1137584, “Constrained 7-fluorocarboxychromone-4-aminopiperidine based Melanin-concentrating hormone receptor 1 antagonists: the effects of chirality on substituted indan-1-ylamines” (Bioorg Med Chem Lett, 2007).

As usually defined, the IC50 is the concentration at which inhibition is half-maximal. By Cmax is commonly meant the highest concentration seen after dosing. Broadly, the half-life is the time in which the quantity being followed falls by half.

Chain of Melanin-concentrating hormone receptor 1 (Q99705 whole entry): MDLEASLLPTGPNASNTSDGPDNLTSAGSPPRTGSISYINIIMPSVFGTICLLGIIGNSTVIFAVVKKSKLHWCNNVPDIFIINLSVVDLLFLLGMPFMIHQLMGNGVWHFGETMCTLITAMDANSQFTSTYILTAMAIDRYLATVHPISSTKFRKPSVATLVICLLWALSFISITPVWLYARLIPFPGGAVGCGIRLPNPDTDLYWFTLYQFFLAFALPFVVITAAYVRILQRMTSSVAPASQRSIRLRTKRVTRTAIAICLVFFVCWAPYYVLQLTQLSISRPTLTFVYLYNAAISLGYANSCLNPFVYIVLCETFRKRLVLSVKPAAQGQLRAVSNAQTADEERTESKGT
Chain of Voltage-gated inwardly rectifying potassium channel KCNH2 (Q12809 whole entry): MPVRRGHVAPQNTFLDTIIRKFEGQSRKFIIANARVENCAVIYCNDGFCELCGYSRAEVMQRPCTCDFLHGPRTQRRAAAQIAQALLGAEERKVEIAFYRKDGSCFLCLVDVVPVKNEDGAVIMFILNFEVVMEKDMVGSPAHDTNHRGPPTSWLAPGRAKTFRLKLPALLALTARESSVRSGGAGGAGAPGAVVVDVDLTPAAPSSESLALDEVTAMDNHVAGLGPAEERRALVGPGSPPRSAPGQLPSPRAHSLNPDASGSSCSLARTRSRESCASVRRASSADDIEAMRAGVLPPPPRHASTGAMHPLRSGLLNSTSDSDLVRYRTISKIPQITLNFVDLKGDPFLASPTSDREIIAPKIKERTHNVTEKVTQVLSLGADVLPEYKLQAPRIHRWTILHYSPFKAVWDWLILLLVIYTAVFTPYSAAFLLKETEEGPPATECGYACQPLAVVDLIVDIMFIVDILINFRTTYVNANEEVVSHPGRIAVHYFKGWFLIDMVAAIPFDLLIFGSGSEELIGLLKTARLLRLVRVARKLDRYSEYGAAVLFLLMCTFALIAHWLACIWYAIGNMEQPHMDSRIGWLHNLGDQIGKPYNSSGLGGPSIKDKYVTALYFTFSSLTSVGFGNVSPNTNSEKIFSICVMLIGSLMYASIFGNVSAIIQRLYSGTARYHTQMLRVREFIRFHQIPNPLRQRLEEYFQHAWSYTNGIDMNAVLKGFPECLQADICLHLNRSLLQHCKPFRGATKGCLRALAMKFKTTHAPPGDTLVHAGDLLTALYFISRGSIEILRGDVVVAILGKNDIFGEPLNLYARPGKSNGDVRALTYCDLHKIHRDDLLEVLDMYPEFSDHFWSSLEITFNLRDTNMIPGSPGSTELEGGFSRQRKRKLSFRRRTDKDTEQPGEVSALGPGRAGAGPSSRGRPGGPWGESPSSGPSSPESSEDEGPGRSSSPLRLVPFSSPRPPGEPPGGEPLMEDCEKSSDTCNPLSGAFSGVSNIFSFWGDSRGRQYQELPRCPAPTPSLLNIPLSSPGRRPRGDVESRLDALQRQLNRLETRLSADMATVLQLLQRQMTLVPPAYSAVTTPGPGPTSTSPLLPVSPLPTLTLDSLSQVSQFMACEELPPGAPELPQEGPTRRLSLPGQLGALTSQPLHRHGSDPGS

Take `O=C1COc2cc3c(cc2N1)C(N1CCC(NC(=O)c2cc(=O)c4ccc(F)cc4o2)CC1)CC3` (centres undefined): the IC50 in data set [1] amounted to 21 nM; in data set [2], 0.095 µM; in data set [3], 14.6 µM.

In the case of `O=C(NC1CCN(C2CCc3cc4oc(=O)[nH]c4cc32)CC1)c1cc(=O)c2ccc(F)cc2o1` (centres undefined), the figures for the IC50 in data set [1], in data set [2] and in [3] were 11 nM, 0.173 µM and 25 µM, respectively.

As to `CC(=O)Nc1ccc2c(c1)C(N1CCC(NC(=O)c3cc(=O)c4ccc(F)cc4o3)CC1)CC2` (stereo in doubt; 16), the IC50 in [1] turned out to be 3 nM; in data set [2], 0.056 µM.

With `CC(=O)Nc1ccc2c(c1)C(N1CCC(NC(=O)c3cc(=O)c4ccc(F)cc4o3)CC1)CC2` (single isomer, unassigned; (+)), the IC50 in [1] was 2570 nM; in data set [2], more than 10 µM. For the same molecule, the peak concentration (Cmax) in [4] is 17 ng/g; in data set [8], 1.41 µg/mL. Moreover, the AUC in data set [5] amounted to 0.043 µg·h/g; in data set [7] it was 3.76 µg·h/mL. Moreover, the T1/2 in data set [6] is on record as 1.3 h.

For the molecule `O=C(NC1CCN(C2CCc3c2ccc2c3OCO2)CC1)c1cc(=O)c2ccc(F)cc2o1` (centres undefined), the IC50 in [1] amounted to 76 nM; in data set [2], 2.75 µM; in data set [3], 5.86 µM.

Turning to `CC(=O)Nc1ccc2c(c1)C(N1CCC(NC(=O)c3cc(=O)c4ccc(F)cc4o3)CC1)CC2` (single isomer, unassigned; (-)), the IC50 in data set [1] was determined as 4 nM; in data set [2] it was 0.026 µM. The AUC in data set [5] is 0 µg·h/g; in data set [7] it was 41.6 µg·h/mL. This molecule had a half-life in data set [9] of 138 min. The molecule further had a Cmax in data set [8] of 14.6 µg/mL.
